Our source for the Activity and EC50 values is ChEMBL document CHEMBL1799920, “Total synthesis and pharmacological characterization of solomonsterol A, a potent marine pregnane-X-receptor agonist endowed with anti-inflammatory activity” (J Med Chem, 2011).

Activity calls are given as the source filed them. The rule behind the calls is not given here.

One assay relates to THP-1. As to the kind of experiment: Inhibition of NF-kappaB p65 DNA binding activity in LPS-stimulated human THP1 cells at 10 uM after 3 hrs by electrophoretic mobility shift assay. Type of assay: cell-based. In short, it runs like this:
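THP-1 cells were pretreated with compound (10 μM) or vehicle for 3 h, then LPS 1 μg/mL was added for 20 h. Nuclear extracts were incubated with biotinylated NF-κB probe for 20 min at room temperature, run on a 6% native gel and detected by chemiluminescence. Specificity was checked by cold-probe competition and p65 antibody supershift. Three independent experiments.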
In general terms: In EMSA bound probe runs differently from free probe, usually more slowly.

The subject of assay [1] is Mus musculus. Kind of assay: Antiinflammatory activity against trinitrobenzenesulfonic acid-induced colitis in human PXR expressing transgenic C57/BL6 mouse assessed as decrease in occurrence of diarrhea at 10 mg/kg, po qd administered 3 days before TNBS challenge measured after 7 days. Type of assay: functional, organism-based. The arrangement: dose 10 mg/kg. Particulars: C57Bl/6. In short, it runs like this: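 Clinical read-outs in hPXR mice with TNBS colitis (0.5 mg/mouse intrarectally in 50% ethanol after a 16 h fast). Oral dosing at 10 mg/kg once daily (DMSO diluted in 1% methylcellulose) started 3 days before TNBS. Diarrhea was scored and body weight recorded, weight expressed as delta percentage versus the day before TNBS; sacrifice was 4 days after TNBS. n = 6–7.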

The subject of assay [2] is Mus musculus. Kind of assay: Antiinflammatory activity against trinitrobenzenesulfonic acid-induced colitis in human PXR expressing transgenic C57/BL6 mouse assessed as decrease in appearance of epithelial erosions in colon at 10 mg/kg, po qd administered 3 days before TNBS challenge measured after 7 days by haematoxylin/eosin staining. The format is functional, organism-based. The arrangement: dose 10 mg/kg. Particulars: C57Bl/6. In outline: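 TNBS colitis in male hPXR mice (human PXR on mouse PXR-null background). After a 16 h fast and light ketamine/xylazine i.p. anesthesia, mice received TNBS 0.5 mg/mouse in 50% ethanol intrarectally by catheter. Dosing was 10 mg/kg orally once daily, dissolved in DMSO and diluted in 1% methylcellulose, starting 3 days before TNBS. Colons were taken 4 days after TNBS and stained with H&E. n = 6–7.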

Assay [3] deals with Mus musculus. Kind of assay: Antiinflammatory activity against trinitrobenzenesulfonic acid-induced colitis in human PXR expressing transgenic C57/BL6 mouse assessed as decrease in TNF-alpha protein level in colon at 10 mg/kg, po qd after 5 days by ELISA. Type of assay: functional, organism-based. Particulars: C57Bl/6. More on the design: dose 10 mg/kg. In short, it runs like this:
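TNFα and IL-10 were measured by ELISA in colon homogenates (T-PER lysis, 10,000g for 15 min at 4 °C) from TNBS-colitic hPXR mice. Mice were dosed orally at 10 mg/kg once daily in DMSO/1% methylcellulose, starting 3 days before intrarectal TNBS (0.5 mg/mouse). Values were normalized to protein; mean ± SE, 6–7 mice/group.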
On the technique in general: An ELISA detects its analyte on a solid surface through an enzyme-linked reagent.

Assay [4] has as its system Mus musculus. As to the kind of experiment: Antiinflammatory activity against trinitrobenzenesulfonic acid-induced colitis in human PXR expressing transgenic C57/BL6 mouse assessed as decrease in IL-12p70 protein level in colon at 10 mg/kg, po qd after 5 days. Type of assay: functional, organism-based. The arrangement: dose 10 mg/kg. The following applies: C57Bl/6.
Assay [5] concerns the target T1, Nuclear receptor subfamily 1 group I member 2 (Homo sapiens, UniProt O75469).
T1 sequence (O75469 whole entry): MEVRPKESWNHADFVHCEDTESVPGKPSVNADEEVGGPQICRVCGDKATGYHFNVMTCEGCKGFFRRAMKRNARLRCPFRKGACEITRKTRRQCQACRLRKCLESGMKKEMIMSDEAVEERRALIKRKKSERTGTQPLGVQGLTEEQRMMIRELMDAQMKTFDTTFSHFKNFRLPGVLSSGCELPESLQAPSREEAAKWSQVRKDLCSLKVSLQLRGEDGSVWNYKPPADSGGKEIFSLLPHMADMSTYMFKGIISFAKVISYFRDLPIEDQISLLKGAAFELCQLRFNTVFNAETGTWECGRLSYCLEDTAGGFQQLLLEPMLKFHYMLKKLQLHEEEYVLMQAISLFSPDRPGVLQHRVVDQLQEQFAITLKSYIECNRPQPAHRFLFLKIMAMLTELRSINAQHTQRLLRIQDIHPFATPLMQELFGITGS
As to the kind of experiment: Transactivation of human PXR expressed in HepG2 cells after 18 hrs by luciferase reporter gene assay. Type of assay: cell-based. In outline: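 HepG2 cells were transiently transfected with pSG5-PXR, pSG5-RXR, pCMV-βgal and a CYP3A4-promoter luciferase reporter. 48 h after transfection, cells were stimulated for 18 h at 0.1, 1 and 10 μM. Luciferase was normalised to β-galactosidase; n = 4. Relative EC50 from n = 3.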

Assay [6] has as its system Mus musculus. Kind of assay: Antiinflammatory activity against trinitrobenzenesulfonic acid-induced colitis in human PXR expressing transgenic C57/BL6 mouse assessed as decrease in weight loss at 10 mg/kg, ip qd administered 3 days before TNBS challenge measured after 7 days. The format is functional, organism-based. More on the design: dose 10 mg/kg. The following applies: C57Bl/6. In short, it runs like this: (§1)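 Male hPXR mice (human PXR on mouse PXR-null background). Fasted 16 h and lightly anaesthetised with ketamine/xylazine, then given TNBS 0.5 mg/mouse in 50% ethanol intrarectally in 150 μL. Drug was dissolved in DMSO, diluted in 1% methylcellulose and given i.p. once daily for 3 days before TNBS. Vehicle controls received methylcellulose. Mice were sacrificed 4 days after TNBS; n = 6–7 per group.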

Assay [7] has as its system Mus musculus. As to the kind of experiment: Antiinflammatory activity against trinitrobenzenesulfonic acid-induced colitis in human PXR expressing transgenic C57/BL6 mouse assessed as decrease in presence of indurations in colon at 10 mg/kg, ip qd administered 3 days before TNBS challenge measured after 7 days. Type of assay: functional, organism-based. The arrangement: dose 10 mg/kg. The following applies: C57Bl/6. In outline: as §1

The subject of assay [8] is Mus musculus. Kind of assay: Antiinflammatory activity against trinitrobenzenesulfonic acid-induced colitis in human PXR expressing transgenic C57/BL6 mouse assessed as decrease in evidence of mucosal hemorrhage in colon at 10 mg/kg, ip qd administered 3 days before TNBS challenge measured after 7 days. The format is functional, organism-based. More on the design: dose 10 mg/kg. The following applies: C57Bl/6. In short, it runs like this: as §1

In assay [9] the test system is Mus musculus. As to the kind of experiment: Antiinflammatory activity against trinitrobenzenesulfonic acid-induced colitis in human PXR expressing transgenic C57/BL6 mouse assessed as decrease in cellular infiltrate in colon at 10 mg/kg, ip qd administered 3 days before TNBS challenge measured after 7 days. The arrangement: dose 10 mg/kg. Particulars: C57Bl/6. Type of assay: functional, organism-based. In outline: as §1

For assay [10], the system named is Mus musculus. As to the kind of experiment: Antiinflammatory activity against trinitrobenzenesulfonic acid-induced colitis in human PXR expressing transgenic C57/BL6 mouse assessed as decrease in TNF-alpha protein level in colon at 10 mg/kg, ip qd after 5 days by ELISA. Type of assay: functional, organism-based. The arrangement: dose 10 mg/kg. Particulars: C57Bl/6. In outline: as §1

Assay [11] relates to Mus musculus. As to the kind of experiment: Antiinflammatory activity against trinitrobenzenesulfonic acid-induced colitis in human PXR expressing transgenic C57/BL6 mouse assessed as increase in IL-10 protein level in colon at 10 mg/kg, ip qd after 5 days by ELISA. More on the design: dose 10 mg/kg. The following applies: C57Bl/6. The format is functional, organism-based. In outline:
as §1

For assay [12], the system named is Mus musculus. Kind of assay: Antiinflammatory activity against trinitrobenzenesulfonic acid-induced colitis in human PXR expressing transgenic C57/BL6 mouse assessed as decrease in leukocyte infiltration in colon at 10 mg/kg, ip administered on day 1 after TNBS challenge measured after 5 days by microscopically. The format is functional, organism-based. The arrangement: dose 10 mg/kg. The following applies: C57Bl/6. In short, it runs like this: (§2)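 Therapeutic protocol in male hPXR mice. Colitis was induced with intrarectal TNBS 0.5 mg/mouse in 50% ethanol after a 16 h fast and light ketamine/xylazine anaesthesia. Drug at 10 mg/kg was given once daily from day 1 after TNBS. Mice were sacrificed 5 days after TNBS; n = 4–6 per group.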

Assay [13] relates to Mus musculus. Kind of assay: Antiinflammatory activity against trinitrobenzenesulfonic acid-induced colitis in human PXR expressing transgenic C57/BL6 mouse assessed as decrease in colonic myeloperoxidase level at 10 mg/kg, ip administered on day 1 after TNBS challenge measured after 5 days. The format is functional, organism-based. More on the design: dose 10 mg/kg. The following applies: C57Bl/6. In short, it runs like this:
as §2

The test system of assay [14] is Mus musculus. Kind of assay: Antiinflammatory activity against trinitrobenzenesulfonic acid-induced colitis in human PXR expressing transgenic C57/BL6 mouse assessed as increase in TGF-beta1 protein level in colon at 10 mg/kg, ip qd after 5 days. Particulars: C57Bl/6.

As a reminder, the EC50 is the midpoint of the concentration-response curve.

As for `CO[C@H]1/C=C/O[C@@]2(C)Oc3c(C)c(O)c4c(O)c(c5c(nc6cc(C)ccn65)c4c3C2=O)NC(=O)/C(C)=C\C=C\[C@H](C)[C@H](O)[C@@H](C)[C@@H](O)[C@@H](C)[C@H](OC(C)=O)[C@@H]1C` [RIFAXIMIN], the result with THP-1, in the assay on Mus musculus [1], in the assay with Mus musculus [2], with Mus musculus [3] and with Mus musculus [4] was Active. The compound further gave an EC50 in assay [5] of 2.2 µM.
Turning to `C[C@H](CCCOS(=O)(=O)O)[C@H]1CC[C@H]2[C@@H]3CC[C@H]4C[C@H](OS(=O)(=O)O)[C@@H](OS(=O)(=O)O)C[C@]4(C)[C@H]3CC[C@]12C` [SOLOMONSTEROL A], the result with Mus musculus [6], with Mus musculus [7], in the assay on Mus musculus [8], with Mus musculus [9], with Mus musculus [10] and with Mus musculus [11] was Active. In addition, the result in the assay on THP-1, in the assay on Mus musculus [12], with Mus musculus [13] and in the assay with Mus musculus [14] was Active. Also, in assay [5], it took 5.2 µM to reach a half-maximal effect (EC50).
